# Experimental data published in PubChem BioAssay AID488914 (Broad Institute, 2010).
# Inconclusive results are not listed. The source made the active and inactive calls.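 Rule for the calls: active = compounds raising caspase signal whose fitted half-maximal concentration lies at or below their highest valid tested dose; inconclusive = flat curve at 30 to 70% activity, or unreliable fit; inactive = the rest.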
# Test system: not listed separately
# Assay: caspase activation in TSA-primed MEWO cells, dose response, A1 (Bcl2-A1) inhibitor project, cell-based, Trichostatin A priming, dry powder (AID 488914)
# Conditions: MEWO cells TSA-primed, caspase-Glo luminescence, 3 h; at 135 µM (top of the series)
# Method in brief: (§1)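 Assay system: human MEWO cells with A1 expression, Trichostatin A primed; Amount: 2500 MEWO cells seeded per well; Medium: RPMI-1640 plus 10% FBS; Measured by: Caspase-Glo luminescence, reagent diluted 1:1 in 50 mM HEPES; Read-out: caspase activity from luminescence signal.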
row,Compound,caspase activation
1,COc1cc(/C=C(/C#N)c2nc3ccccc3[nH]2)ccc1OCC(=O)Nc1ccccc1C(C)C,2.25% (inactive)
2,C=C1[C@@H](C)[C@H]2[C@H](Cc3ccccc3)NC(=O)[C@]23[C@H](OC(C)=O)/C=C/[C@](C)(O)C(=O)[C@@H](C)C/C=C/[C@H]3[C@@H]1O,5.7% (inactive)
3,Nc1nc(F)nc2c1ncn2[C@@H]1O[C@H](CO)[C@@H](O)[C@H]1O,-2.16% (inactive)
4,Cc1cccc(CS(=O)(=O)c2ncc(Cl)c(C(=O)Nc3nnc(C(C)C)s3)n2)c1,-9.05% (inactive)
5,CCSc1nnc(NC(=O)c2nc(S(=O)(=O)Cc3ccc(F)cc3)ncc2Cl)s1,-10.5% (inactive)
6,O=C(CCl)N=c1sccn1Cc1ccccc1Cl,3.57% (inactive)
7,Cc1ccc(CS(=O)(=O)c2ncc(Cl)c(C(=O)Nc3nnc(C(C)C)s3)n2)cc1,-9.39% (inactive)
8,CCc1nnc(NC(=O)c2nc(S(=O)(=O)Cc3ccccc3)ncc2Cl)s1,-6.87% (inactive)
9,Cn1c(=NC(=O)CCl)sc2ccccc21,-6.3% (inactive)

# Test system: MEWO cells TSA-primed, caspase-Glo luminescence, 3 h
# Assay: as above
# Conditions: not given
# Method in brief: as §1
row,Compound,AC50
1,Cc1cc(C(=O)CCl)c(C)n1CCc1ccc(Cl)cc1,77.8 µM
2,C=C1[C@@H](C)[C@H]2[C@H](Cc3ccccc3)NC(=O)[C@]23OC(=O)/C=C\[C@H](O)CCC[C@@H](C)C/C=C/[C@H]3[C@@H]1O,2.29 µM
3,CC(=O)N[C@H]1[C@H](O[C@H]2CC[C@@]3(C)C(CC[C@]4(C)C3CC=C3[C@@H]5CC(C)(C)CC[C@]5(C(=O)OC5OCC(O)C(O)C5O)C(O)C[C@]34C)C2(C)C)O[C@H](COC2OCC(O)C(OC3OCC(O)C(O)C3O)C2O)[C@@H](O[C@@H]2O[C@@H](C)[C@H](O)[C@@H](O)[C@H]2O[C@@H]2O[C@@H](C)[C@H](O)[C@@H](O)[C@H]2O)[C@@H]1O (stereo not given in full),6.81 µM
4,COc1cccc(C(=O)C(C#N)=C(SC)SC)c1,0.92 µM
5,Cc1ccc(Sc2c([N+](=O)[O-])c(=O)n(C)c3ccccc23)cc1,16.8 µM
6,CCOC(=O)CSC1=N/C(=C/c2ccc(-n3cncn3)cc2)C(=O)N1C(C)=O,4.12 µM
7,Cc1c(CCOC(=O)c2ccc(N3CCOCC3)c([N+](=O)[O-])c2)sc[n+]1CC#N,13.1 µM
8,C/C1=C/C(=O)O[C@@H]2C[C@@H](CC[C@H](C)/C=C\CC1)O[C@@](O)(C1CSC(=O)N1)C2 (stereo not given in full),0.632 µM
9,O=C(Oc1cccc(/C=N/Nc2nc(Nc3ccccc3)nc(N3CCOCC3)n2)c1)c1ccco1,6.87 µM
10,COc1ccc(N(C(=O)CCl)C(C(=O)NCCc2ccccc2)c2cccs2)cc1Cl (stereo not given),10.6 µM
11,CC(C)(C)n1nc(-c2ccc(Cl)cc2)c2c(N)ncnc21,> 135 µM (inactive)
